Assay results taken from paper PMC8359806 (Science translational medicine, 2020).

Legend:
lipoprotein lipase (LPL) = test: Ex vivo TG lipolysis; assay type: biochemical; settings: human apoC-II-deficient plasma (TG=1711 mg/dL) with added LPL
Summary of the method: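 Human apoC-II-deficient plasma (TG=1711 mg/dL) was spiked with LPL plus test compound at the indicated concentrations or at 10 μM. LPL activity was read as NEFA generation, measured enzymatically. Results are the mean of triplicates ± S.D. (two-way ANOVA, Bonferroni post-test), or N=8 at 10 μM (Mann-Whitney).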

apoC-III = apoC-III (Homo sapiens, UniProt P02656); assay type: biochemical; settings: 33 μM apoC-III added to pooled human HTG plasma (TG=360 mg/dL) with LPL
Chain of apoC-III (P02656 21-99): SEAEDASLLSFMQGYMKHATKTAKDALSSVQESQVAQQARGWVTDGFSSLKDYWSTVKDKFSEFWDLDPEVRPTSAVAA
Summary of the method: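 Pooled human HTG plasma (TG=360 mg/dL) was incubated with LPL and test compound at 0–100 μM (0–0.47 mg/mL), with or without 33 μM apoC-III. Reference conditions were LPL alone and LPL with apoC-III. Lipolysis was read as NEFA generation, measured enzymatically. Results are the mean of triplicates ± S.D. (two-way ANOVA, Bonferroni post-test).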

Substance: TYLPAVDEKLRDLYSKSTAAMSTYTGIFTDQVLSVLKGEE [RCH2]
- stimulation of ex vivo lipolysis (lipoprotein lipase (LPL)): only partial activity

Substance: apoC-III: apolipoprotein C-III, inhibits LPL
- inhibition of ex vivo lipolysis of TG (apoC-III): approximately 40%
